In ChEMBL document CHEMBL4414601 (J Med Chem, 2019):
Converted amounts (≈) assume the structure as drawn.

Assays:
[1] = molecular target: T1, Nuclear receptor subfamily 1 group I member 2 (Homo sapiens, UniProt O75469); experiment: Agonist activity at human PXR
T1 sequence (O75469 whole entry): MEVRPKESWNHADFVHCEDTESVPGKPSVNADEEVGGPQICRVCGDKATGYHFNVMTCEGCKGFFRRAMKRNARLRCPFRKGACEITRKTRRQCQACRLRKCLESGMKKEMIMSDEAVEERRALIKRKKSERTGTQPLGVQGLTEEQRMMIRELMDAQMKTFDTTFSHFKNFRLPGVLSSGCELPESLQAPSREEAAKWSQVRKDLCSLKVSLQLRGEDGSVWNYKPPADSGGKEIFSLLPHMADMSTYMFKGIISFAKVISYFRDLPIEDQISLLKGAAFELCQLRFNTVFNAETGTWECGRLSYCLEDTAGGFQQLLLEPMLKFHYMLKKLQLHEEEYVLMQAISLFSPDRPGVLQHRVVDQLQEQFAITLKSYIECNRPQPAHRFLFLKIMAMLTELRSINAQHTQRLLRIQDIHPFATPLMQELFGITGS

[2] = Aqueous solubility of compound; settings: buffer
[3] = molecular target: Beta-2 adrenergic receptor (Homo sapiens, UniProt P07550); experiment: Agonist activity at human beta2 adrenoceptor
Sequence of Beta-2 adrenergic receptor (P07550 whole entry): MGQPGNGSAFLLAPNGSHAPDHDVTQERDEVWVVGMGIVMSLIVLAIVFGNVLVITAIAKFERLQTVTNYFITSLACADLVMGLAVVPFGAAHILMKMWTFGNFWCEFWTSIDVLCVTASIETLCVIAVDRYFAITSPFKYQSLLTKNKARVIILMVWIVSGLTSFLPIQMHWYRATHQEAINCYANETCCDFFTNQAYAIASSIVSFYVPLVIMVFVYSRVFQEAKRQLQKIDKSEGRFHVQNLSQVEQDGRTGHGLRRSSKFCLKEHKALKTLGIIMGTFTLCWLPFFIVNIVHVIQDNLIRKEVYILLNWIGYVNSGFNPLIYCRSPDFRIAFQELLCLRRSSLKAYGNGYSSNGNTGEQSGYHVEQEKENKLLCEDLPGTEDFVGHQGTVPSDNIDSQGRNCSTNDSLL

[4] = Binding affinity to SRPK2 in Plasmodium falciparum 3D7 blood stage extract incubated for 1 hr in presence of ATP-competitive kinase inhibitor by kinobeads based pull down assay; settings: read-out: Kd(app)
How it was run: (§1)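 The free compound competed over six concentrations from 0.08 to 20 μM. Proteins were digested by a modified SP3 protocol, labelled with TMT 10-plex and quantified by LC-MS/MS. Apparent Kd was derived from IC50 corrected for bead depletion. Two independent experiments were run.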

[5] = molecular target: T2, Aryl hydrocarbon receptor (Homo sapiens, UniProt P35869); experiment: Agonist activity at human aryl hydrocarbon receptor
T2 sequence (P35869 whole entry): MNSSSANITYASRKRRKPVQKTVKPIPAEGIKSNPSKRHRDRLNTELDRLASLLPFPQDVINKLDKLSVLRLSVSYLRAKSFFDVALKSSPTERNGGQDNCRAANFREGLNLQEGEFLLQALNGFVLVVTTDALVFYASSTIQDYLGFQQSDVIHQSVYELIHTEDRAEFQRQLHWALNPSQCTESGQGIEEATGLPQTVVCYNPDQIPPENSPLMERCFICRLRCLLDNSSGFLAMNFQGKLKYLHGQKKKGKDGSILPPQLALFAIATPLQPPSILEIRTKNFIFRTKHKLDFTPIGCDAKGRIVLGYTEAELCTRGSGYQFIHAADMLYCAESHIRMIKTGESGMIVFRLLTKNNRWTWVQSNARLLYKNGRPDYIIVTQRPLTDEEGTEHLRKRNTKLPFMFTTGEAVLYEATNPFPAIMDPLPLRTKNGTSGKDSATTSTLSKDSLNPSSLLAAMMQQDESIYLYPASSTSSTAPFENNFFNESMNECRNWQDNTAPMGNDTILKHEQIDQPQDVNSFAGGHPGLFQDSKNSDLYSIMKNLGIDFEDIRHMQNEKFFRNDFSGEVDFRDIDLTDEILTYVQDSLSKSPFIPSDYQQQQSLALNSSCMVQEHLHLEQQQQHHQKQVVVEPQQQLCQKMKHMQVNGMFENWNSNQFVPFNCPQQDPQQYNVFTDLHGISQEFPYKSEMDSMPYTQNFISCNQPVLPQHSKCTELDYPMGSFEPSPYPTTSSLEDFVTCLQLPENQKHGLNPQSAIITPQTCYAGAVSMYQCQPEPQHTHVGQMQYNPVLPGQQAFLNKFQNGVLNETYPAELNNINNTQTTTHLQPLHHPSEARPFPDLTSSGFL

[6] = Binding affinity to GSK3 in Plasmodium falciparum 3D7 blood stage extract incubated for 1 hr in presence of ATP-competitive kinase inhibitor by kinobeads based pull down assay; settings: read-out: Kd(app); how it was run: as §1
[7] = molecular target: cGMP-inhibited 3',5'-cyclic phosphodiesterase 3A (Homo sapiens, UniProt Q14432); experiment: Inhibition of PDE3A (unknown origin)
Sequence of cGMP-inhibited 3',5'-cyclic phosphodiesterase 3A (Q14432 whole entry): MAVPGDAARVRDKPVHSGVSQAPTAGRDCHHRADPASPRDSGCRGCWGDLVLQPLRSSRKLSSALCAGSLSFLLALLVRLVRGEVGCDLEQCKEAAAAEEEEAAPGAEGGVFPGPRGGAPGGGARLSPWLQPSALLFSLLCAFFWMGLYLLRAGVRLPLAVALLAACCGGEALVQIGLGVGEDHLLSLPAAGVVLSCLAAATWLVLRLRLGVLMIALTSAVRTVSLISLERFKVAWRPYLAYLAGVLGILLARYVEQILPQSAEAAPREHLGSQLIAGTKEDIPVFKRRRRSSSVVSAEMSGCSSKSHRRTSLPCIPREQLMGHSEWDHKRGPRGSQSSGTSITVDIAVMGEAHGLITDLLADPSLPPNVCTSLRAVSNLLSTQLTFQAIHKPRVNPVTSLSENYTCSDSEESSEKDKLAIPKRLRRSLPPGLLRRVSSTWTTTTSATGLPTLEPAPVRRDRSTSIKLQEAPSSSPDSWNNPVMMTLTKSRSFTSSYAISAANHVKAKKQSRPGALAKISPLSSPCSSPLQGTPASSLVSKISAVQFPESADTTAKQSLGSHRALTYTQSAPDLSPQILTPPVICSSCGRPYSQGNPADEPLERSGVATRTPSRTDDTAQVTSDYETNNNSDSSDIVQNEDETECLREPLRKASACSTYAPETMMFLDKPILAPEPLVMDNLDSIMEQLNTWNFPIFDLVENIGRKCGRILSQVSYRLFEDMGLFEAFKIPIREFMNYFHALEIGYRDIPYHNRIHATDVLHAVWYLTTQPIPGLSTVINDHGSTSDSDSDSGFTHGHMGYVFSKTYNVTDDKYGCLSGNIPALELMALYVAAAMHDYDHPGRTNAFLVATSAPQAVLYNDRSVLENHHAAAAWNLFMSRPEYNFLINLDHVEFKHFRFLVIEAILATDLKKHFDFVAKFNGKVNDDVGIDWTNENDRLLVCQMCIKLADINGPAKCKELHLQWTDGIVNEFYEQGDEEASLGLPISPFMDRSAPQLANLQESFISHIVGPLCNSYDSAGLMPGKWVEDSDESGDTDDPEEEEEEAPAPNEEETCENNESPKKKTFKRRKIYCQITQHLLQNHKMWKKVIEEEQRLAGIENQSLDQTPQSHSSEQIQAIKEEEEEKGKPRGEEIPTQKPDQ

Plasmodium falciparum = experiment: Antiplasmodial activity against Plasmodium falciparum 3D7A asexual erythrocytic stage assessed as reduction in [3H]hypoxanthine incorporation preincubated for 72 hrs followed by [3H]hypoxanthine addition and measured after 24 hrs by microbeta scintillation counting method; assay type: functional, organism-based
[8] = molecular target: T3, Calcium-dependent protein kinase 4 (Plasmodium falciparum (isolate 3D7), UniProt Q8IBS5); experiment: Binding affinity to CDPK4 in Plasmodium falciparum 3D7 blood stage extract incubated for 1 hr by kinobeads based pull down assay; settings: read-out: Kd(app)
T3 sequence (Q8IBS5 whole entry): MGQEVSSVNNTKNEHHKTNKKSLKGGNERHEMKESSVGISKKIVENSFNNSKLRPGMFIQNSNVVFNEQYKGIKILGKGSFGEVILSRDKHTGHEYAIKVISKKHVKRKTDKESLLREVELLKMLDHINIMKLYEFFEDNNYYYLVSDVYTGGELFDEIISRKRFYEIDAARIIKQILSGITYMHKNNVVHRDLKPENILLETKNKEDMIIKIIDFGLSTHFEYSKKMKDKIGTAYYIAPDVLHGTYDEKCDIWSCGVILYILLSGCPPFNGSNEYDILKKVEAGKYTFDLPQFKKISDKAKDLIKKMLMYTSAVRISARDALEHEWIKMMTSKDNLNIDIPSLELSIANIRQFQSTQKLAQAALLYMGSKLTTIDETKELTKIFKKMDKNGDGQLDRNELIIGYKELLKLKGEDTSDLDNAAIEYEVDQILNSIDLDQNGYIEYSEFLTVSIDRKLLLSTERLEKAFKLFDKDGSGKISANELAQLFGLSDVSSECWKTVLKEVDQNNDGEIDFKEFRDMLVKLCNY
How it was run: (§2)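 Chemoproteomic competition used kinobeads or Sepharose beads derivatized with ligand at 1 mM. Free compound was tested at six concentrations between 0.08 and 20 μM, in two independent experiments. Proteins were SP3-digested, TMT 10-plex labelled and measured by LC-MS/MS. IC50s came from competition curves, and apparent Kd was corrected for protein depletion by the beads.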

[9] = molecular target: Voltage-dependent L-type calcium channel subunit alpha-1C (Homo sapiens, UniProt Q13936); experiment: Inhibition of human L-type CaV1.2
Sequence of Voltage-dependent L-type calcium channel subunit alpha-1C (Q13936 whole entry): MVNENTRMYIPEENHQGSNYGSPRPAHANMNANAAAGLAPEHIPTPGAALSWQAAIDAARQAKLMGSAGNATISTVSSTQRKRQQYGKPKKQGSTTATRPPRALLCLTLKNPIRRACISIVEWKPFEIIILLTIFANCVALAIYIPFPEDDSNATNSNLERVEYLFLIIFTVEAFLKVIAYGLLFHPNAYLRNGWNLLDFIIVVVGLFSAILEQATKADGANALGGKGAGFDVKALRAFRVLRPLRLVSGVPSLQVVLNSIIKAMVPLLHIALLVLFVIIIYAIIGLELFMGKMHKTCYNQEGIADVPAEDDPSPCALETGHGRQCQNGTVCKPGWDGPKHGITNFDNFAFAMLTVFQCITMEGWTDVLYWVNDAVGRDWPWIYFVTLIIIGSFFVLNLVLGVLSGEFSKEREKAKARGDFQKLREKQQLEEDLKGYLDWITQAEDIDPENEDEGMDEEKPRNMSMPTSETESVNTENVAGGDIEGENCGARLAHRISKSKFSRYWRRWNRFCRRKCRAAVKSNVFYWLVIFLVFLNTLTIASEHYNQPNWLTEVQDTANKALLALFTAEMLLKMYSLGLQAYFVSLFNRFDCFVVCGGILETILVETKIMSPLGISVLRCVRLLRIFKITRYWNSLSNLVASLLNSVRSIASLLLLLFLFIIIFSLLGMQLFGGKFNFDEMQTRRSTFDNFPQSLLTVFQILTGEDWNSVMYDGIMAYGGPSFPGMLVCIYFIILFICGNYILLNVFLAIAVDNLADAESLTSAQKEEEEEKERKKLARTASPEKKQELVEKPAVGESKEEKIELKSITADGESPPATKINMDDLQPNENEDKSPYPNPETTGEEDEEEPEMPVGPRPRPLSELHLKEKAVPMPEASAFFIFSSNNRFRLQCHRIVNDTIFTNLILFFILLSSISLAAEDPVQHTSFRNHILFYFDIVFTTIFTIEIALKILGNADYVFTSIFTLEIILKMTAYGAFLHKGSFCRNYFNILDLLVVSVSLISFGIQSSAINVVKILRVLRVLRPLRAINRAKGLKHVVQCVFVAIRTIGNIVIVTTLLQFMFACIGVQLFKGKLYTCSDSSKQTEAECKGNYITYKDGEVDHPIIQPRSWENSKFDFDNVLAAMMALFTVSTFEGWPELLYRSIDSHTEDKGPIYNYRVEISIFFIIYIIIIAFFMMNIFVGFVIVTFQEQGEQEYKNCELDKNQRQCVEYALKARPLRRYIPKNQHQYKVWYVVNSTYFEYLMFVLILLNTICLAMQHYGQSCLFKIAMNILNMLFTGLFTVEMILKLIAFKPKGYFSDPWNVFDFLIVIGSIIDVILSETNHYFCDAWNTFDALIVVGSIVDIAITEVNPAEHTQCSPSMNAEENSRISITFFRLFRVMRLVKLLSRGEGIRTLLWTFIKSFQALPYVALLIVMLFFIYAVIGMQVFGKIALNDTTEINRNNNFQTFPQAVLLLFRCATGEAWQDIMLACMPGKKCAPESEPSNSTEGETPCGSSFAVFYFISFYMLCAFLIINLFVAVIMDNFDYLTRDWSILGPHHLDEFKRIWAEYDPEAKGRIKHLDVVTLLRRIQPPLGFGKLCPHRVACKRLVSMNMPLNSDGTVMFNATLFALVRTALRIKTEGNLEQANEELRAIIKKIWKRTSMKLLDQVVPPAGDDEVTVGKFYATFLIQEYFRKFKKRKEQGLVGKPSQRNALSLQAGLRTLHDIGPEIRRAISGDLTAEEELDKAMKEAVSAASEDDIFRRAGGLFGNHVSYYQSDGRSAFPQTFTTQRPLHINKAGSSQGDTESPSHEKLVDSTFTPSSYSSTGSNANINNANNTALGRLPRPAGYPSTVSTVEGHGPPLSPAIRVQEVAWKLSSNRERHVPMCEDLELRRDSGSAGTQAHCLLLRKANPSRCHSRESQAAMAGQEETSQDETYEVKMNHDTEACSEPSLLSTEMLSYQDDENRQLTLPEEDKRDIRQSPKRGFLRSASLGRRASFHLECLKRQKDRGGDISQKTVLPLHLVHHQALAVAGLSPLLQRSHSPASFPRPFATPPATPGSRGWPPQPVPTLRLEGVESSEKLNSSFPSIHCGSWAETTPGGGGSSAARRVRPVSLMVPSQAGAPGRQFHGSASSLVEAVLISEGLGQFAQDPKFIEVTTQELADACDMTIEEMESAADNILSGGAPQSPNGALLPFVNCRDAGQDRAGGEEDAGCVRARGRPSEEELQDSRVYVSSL

[10] = Lipophilicity, LogD of compound by reverse phase HPLC analysis
[11] = molecular target: T3, Calcium-dependent protein kinase 4; experiment: Binding affinity to CDPK4 in Plasmodium falciparum 3D7 blood stage extract incubated for 1 hr in presence of ATP-competitive kinase inhibitor by kinobeads based pull down assay; settings: read-out: Kd(app); how it was run: as §2
Acetylcholinesterase = Acetylcholinesterase (Homo sapiens, UniProt P22303); experiment: Inhibition of AChE (unknown origin)
Sequence of Acetylcholinesterase (P22303 whole entry): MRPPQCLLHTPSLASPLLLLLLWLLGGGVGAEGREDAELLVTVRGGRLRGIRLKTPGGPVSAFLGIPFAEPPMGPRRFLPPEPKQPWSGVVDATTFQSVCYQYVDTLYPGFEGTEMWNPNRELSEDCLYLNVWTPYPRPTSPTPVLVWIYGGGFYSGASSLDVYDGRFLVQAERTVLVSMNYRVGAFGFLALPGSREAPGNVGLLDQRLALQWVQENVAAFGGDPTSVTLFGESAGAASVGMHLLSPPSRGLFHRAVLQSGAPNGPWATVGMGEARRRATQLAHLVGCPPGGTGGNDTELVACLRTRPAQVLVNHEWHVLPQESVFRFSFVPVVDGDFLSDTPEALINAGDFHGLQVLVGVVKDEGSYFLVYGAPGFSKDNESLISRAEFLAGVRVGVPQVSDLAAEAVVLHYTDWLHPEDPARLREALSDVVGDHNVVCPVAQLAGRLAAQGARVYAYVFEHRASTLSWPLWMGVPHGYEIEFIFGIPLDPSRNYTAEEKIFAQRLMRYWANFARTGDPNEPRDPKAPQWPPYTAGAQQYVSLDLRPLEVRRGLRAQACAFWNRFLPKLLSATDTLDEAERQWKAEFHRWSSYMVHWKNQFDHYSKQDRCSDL

[12] = Permeability of compound by PAMPA
[13] = molecular target: Calcium-dependent protein kinase 1 (Plasmodium falciparum, UniProt P62344); experiment: Binding affinity to CDPK1 in Plasmodium falciparum 3D7 blood stage extract incubated for 1 hr in presence of ATP-competitive kinase inhibitor by kinobeads based pull down assay; settings: read-out: Kd(app); how it was run: as §2
Sequence of Calcium-dependent protein kinase 1 (P62344 whole entry): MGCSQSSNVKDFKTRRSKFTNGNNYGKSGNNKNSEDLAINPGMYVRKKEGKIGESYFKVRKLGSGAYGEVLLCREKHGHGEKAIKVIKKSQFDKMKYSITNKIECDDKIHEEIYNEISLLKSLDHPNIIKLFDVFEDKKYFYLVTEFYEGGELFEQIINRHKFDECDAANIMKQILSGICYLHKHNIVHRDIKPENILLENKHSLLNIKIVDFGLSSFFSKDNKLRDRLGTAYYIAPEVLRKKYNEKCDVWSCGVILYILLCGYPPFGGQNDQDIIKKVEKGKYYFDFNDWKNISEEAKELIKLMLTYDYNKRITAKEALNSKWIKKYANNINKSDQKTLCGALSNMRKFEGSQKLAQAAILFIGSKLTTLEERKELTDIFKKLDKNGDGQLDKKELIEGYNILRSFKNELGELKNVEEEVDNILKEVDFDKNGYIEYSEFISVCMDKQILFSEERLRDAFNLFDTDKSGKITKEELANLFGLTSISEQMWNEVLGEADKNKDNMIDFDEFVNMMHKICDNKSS

SMILES: Cc1cc(Nc2nccc(-c3sc(C4CCNCC4)nc3-c3ccc(F)cc3)n2)ccn1
- EC50 [1]: > 50000 nM
- solubility [2]: 410 µM (≈ 183 µg/mL)
- EC50 [3]: > 100000 nM
- Kd [4]: 190 nM
- EC50 [5]: > 50000 nM
- Kd [6]: 90 nM
- IC50 [7]: > 100000 nM
- EC50 (Plasmodium falciparum): 90 nM
- Kd [8]: 50 nM
- IC50 [9]: > 30000 nM
- chromatographic logD [10]: 2.54
- Kd [11]: 50 nM
- IC50 (Acetylcholinesterase): 400 nM
- Papp [12]: 21 ×10⁻⁶ cm/s
- Kd [13]: 50 nM
